Experimental data published in ChEMBL document CHEMBL1149292, “A rational utilization of high-throughput screening affords selective, orally bioavailable 1-benzyl-3-carboxyazetidine sphingosine-1-phosphate-1 receptor agonists” (J Med Chem, 2004).

Key:
[1] = target: T1, Sphingosine 1-phosphate receptor 1 (Homo sapiens, UniProt P21453); assay: Activity at human S1P1 receptor expressed in CHO cells by [35S]GTPgammaS binding assay; format: functional, cell-based
Outline: (§1)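 Agonism measured as ligand-induced [35S]-GTPγS binding to membranes of CHO cells stably expressing the human S1P receptor.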

[2] = target: T2, Sphingosine 1-phosphate receptor 4 (Homo sapiens, UniProt O95977); assay: Displacement of [33P]sphingosine 1 phosphate from human S1P4 receptor expressed in CHO cells; format: cell-based
T2 sequence (O95977 whole entry): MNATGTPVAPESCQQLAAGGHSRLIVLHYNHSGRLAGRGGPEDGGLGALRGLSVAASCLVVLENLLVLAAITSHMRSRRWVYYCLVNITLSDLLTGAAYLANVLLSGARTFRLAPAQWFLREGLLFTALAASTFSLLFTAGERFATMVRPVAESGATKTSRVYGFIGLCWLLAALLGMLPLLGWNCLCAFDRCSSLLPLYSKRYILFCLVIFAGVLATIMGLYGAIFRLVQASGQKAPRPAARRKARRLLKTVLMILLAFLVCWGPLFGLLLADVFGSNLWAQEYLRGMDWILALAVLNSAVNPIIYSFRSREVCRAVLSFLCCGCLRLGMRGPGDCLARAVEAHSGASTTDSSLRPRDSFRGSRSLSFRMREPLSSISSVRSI
Outline: (§2)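 Competition binding with [33P]-labeled S1P on membranes of CHO cells stably expressing each human S1P receptor. Values are the mean of n = 3 determinations.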

[3] = target: T3, Sphingosine 1-phosphate receptor 3 (Homo sapiens, UniProt Q99500); assay: Displacement of [33P]sphingosine 1 phosphate from human S1P3 receptor expressed in CHO cells; format: cell-based
T3 sequence (Q99500 whole entry): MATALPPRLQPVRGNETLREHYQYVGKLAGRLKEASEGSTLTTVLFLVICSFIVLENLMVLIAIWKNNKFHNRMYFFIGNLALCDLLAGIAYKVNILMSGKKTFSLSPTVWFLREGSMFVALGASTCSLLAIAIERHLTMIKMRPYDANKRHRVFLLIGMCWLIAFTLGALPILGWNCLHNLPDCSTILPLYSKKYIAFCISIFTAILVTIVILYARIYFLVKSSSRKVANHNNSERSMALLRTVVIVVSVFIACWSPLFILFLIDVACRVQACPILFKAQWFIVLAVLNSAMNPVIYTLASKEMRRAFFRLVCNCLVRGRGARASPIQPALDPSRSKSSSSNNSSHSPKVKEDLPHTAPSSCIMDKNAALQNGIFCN

[4] = target: Sphingosine 1-phosphate receptor 2 (Homo sapiens, UniProt O95136); assay: Displacement of [33P]sphingosine 1 phosphate from human S1P2 receptor expressed in CHO cells; format: cell-based
Sequence of Sphingosine 1-phosphate receptor 2 (O95136 whole entry): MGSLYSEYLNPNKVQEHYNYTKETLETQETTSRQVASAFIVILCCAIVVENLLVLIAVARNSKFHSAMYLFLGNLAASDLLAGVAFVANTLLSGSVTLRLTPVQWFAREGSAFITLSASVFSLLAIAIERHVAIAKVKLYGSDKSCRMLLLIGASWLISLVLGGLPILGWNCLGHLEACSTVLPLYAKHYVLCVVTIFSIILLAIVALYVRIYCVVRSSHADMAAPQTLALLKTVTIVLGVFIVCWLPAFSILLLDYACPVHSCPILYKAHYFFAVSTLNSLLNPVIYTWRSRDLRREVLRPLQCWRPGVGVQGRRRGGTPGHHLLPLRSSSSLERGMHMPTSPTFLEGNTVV

[5] = target: T1, Sphingosine 1-phosphate receptor 1; assay: Displacement of [33P]sphingosine 1 phosphate from human S1P1 receptor expressed in CHO cells; format: cell-based
[6] = target: Sphingosine 1-phosphate receptor 5 (Homo sapiens, UniProt Q9H228); assay: Displacement of [33P]sphingosine 1 phosphate from human S1P5 receptor expressed in CHO cells; format: cell-based; outline: as §2
Sequence of Sphingosine 1-phosphate receptor 5 (Q9H228 whole entry): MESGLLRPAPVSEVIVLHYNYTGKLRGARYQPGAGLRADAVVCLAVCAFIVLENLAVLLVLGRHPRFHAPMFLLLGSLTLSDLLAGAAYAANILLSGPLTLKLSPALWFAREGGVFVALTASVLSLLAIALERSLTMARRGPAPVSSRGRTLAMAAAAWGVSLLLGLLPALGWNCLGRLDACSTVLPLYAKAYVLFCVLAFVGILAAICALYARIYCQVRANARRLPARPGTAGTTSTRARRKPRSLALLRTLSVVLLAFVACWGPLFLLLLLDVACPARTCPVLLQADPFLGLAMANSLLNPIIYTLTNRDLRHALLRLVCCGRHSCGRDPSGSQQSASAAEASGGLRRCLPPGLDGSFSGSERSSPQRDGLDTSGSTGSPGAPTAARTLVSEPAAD

[7] = test system: Mus musculus; assay: Decrease in peripheral blood lymphocytes in po dosed mouse after 3 hrs; format: functional
Outline: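 Compound given orally to mice. Peripheral blood lymphocyte counts taken 3 h after dosing, expressed as average percent decrease in n = 3 animals versus controls (n = 3). ED50 from dose-titration.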

[8] = Oral bioavailability in rat; format: ADME, organism-based; conditions: in vivo
[9] = Half life in rat; format: ADME, organism-based; conditions: in vivo
[10] = Plasma clearance in rat at 2 mg/kg, po and 1 mg/kg, iv; format: ADME, organism-based
Outline: (§3)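 Rat PK at 2.0 mpk po and 1.0 mpk iv. Plasma compound levels measured.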

[11] = target: T3, Sphingosine 1-phosphate receptor 3; assay: Activity at human S1P3 receptor expressed in CHO cells by [35S]GTP-gamma-S binding assay; format: functional, cell-based; outline: as §1
[12] = Bioavailability in rat at 2 mg/kg, po and 1 mg/kg, iv; format: ADME, organism-based; conditions: in vivo; outline: as §3
[13] = Cmax in rat at 2 mg/kg, po and 1 mg/kg, iv; format: ADME, organism-based; conditions: in vivo; outline: as §3
[14] = Half life in rat at 2 mg/kg, po and 1 mg/kg, iv; format: ADME, organism-based; conditions: in vivo; outline: as §3
[15] = Volume of distribution at steady state in rat at 2 mg/kg, po and 1 mg/kg, iv; format: ADME, organism-based; conditions: in vivo, read-out: Vdss

T1 sequence (P21453 whole entry): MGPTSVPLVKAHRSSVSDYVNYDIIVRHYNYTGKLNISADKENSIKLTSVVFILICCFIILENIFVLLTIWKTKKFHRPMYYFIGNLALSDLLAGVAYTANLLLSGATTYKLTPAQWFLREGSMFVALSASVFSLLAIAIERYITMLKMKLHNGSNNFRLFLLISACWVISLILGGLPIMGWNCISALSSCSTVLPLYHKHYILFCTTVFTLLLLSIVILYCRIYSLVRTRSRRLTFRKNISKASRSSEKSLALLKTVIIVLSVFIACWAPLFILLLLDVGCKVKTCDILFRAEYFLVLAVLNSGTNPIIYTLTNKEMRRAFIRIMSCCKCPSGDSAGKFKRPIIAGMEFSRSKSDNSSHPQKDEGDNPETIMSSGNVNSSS

SMILES	EC50 [1]	IC50 [2]	IC50 [3]	IC50 [4] [nM]	IC50 [5]	IC50 [6]	ED50 [7] [mg/kg]	bioavailability [8] [%]	half-life [9] [h]	clearance [10] [mL/min/kg]	EC50 [11]	bioavailability [12] [%]	Cmax [13] [nM]	half-life [14] [h]	Vd [15] [L/kg]
O=C(O)C1CCN(Cc2ccc(OCc3cc(-c4ccccc4)c(C(F)(F)F)s3)cc2)C1 (centres undefined)	2.4 nM (agonist)	790 nM (antagonist)	1000 nM (antagonist)	> 10000	4.3 nM (antagonist)	120 nM (antagonist)									
O=C(O)C1CN(Cc2cc(Cl)c(OCc3cc(-c4ccccc4)c(C(F)(F)F)s3)c(Cl)c2)C1	2.7 nM (agonist)	640 nM (antagonist)	> 10000 nM	> 10000	7.5 nM (antagonist)	33 nM (antagonist)									
CCCCCCCCOc1c(Br)cc(CNCCCP(=O)(O)O)cc1OC		80 nM (antagonist)													
CCCCCCCCCc1ccc(CN2CCC(P(=O)(O)O)C2)cc1 (centres undefined)		45 nM (antagonist)	220 nM (antagonist)	> 10000	6.9 nM (antagonist)	6.3 nM (antagonist)									
CCCCCCCCCCCCC/C=C/[C@@H](O)[C@@H](N)COP(=O)(O)O		34 nM (antagonist)	0.26 nM (antagonist)		0.67 nM (antagonist)										
CCCCCCCCCc1ccc(CN2CCC(C(=O)O)C2)cc1 (centres undefined)		2500 nM (antagonist)	2100 nM (antagonist)	> 10000	20 nM (antagonist)	29 nM (antagonist)	23	> 70	0.9						
O=C(O)C1CN(Cc2ccc(-c3noc(-c4cc(-c5ccccc5)c(C(F)(F)F)s4)n3)cc2)C1	0.2 nM (agonist)	10000 nM	1000 nM (antagonist)	> 10000	8.3 nM (antagonist)	16 nM (antagonist)	0.07			2.2	17 nM (agonist)	64	1300	10.5	1.9
O=C(O)C1CN(Cc2ccc(OCc3cc(-c4ccccc4)c(C(F)(F)F)s3)c(C(F)(F)F)c2)C1	5.9 nM (agonist)	340 nM (antagonist)	> 10000 nM	> 10000	7.7 nM (antagonist)	21 nM (antagonist)									
COc1cc(CN2CC(C(=O)O)C2)ccc1OCc1cc(-c2ccccc2)c(C(F)(F)F)s1	47 nM (agonist)	2800 nM (antagonist)	> 10000 nM	> 10000	33 nM (antagonist)	77 nM (antagonist)									
CCCCCCCCc1ccc(CCC(N)(CO)CO)cc1 [FINGOLIMOD]		> 10000 nM	> 10000 nM	> 10000		2100 nM (antagonist)	0.15								
